# The source made the active and inactive calls. The calls are words filed in the database; no cut-off is given here.
# Legend:
# [1] = target: Cyclin-dependent kinase 1/cyclin B1 (Homo sapiens, UniProt P06493); assay: Inhibition of CDK1/Cyclin B; type: protein-complex assay
# [2] = Inhibition of CDK4/Cyclin D
# [3] = target: Cyclin-dependent kinase 2 (Homo sapiens, UniProt P24941); assay: Inhibition of CDK2/Cyclin A
# HOP-62 = assay: Cytotoxicity against human HOP62 cells after 48 hrs by sulforhodamine B assay; type: functional; details: for GI50: HOP-62, 48 h
# Summary of the method: (§1)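 NCI human tumor panel. Cells in RPMI 1640 with 5% FBS and 2 mM L-glutamine, 5000–40,000 cells/well by growth characteristics, 24 h preincubation at 37 °C. Compound added at time zero at five 10-fold dilutions, top concentration agent-dependent. Incubated 48 h (5% CO2, 100% humidity), then sulforhodamine B stain and plate-reader OD. GI50 and TGI are the concentrations giving 50% and total growth inhibition, in µM.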
# NCI-H322M = assay: Cytotoxicity against human NCI-H322M cells after 48 hrs by sulforhodamine B assay; type: functional; summary of the method: as §1
# [4] = (§2) Cytotoxicity against human […] cells after 48 hrs by sulforhodamine B assay; type: functional; summary of the method: as §1
# OVCAR-4 = assay: Cytotoxicity against human OVCAR4 cells after 48 hrs by sulforhodamine B assay; type: functional; summary of the method: as §1
# OVCAR-3 = assay: Cytotoxicity against human OVCAR-3 cells after 48 hrs by sulforhodamine B assay; type: functional; summary of the method: as §1
# HOP-92 = assay: Cytotoxicity against human HOP92 cells after 48 hrs by sulforhodamine B assay; type: functional; details: HOP-92, 48 h; summary of the method: as §1
# [5] = Cytotoxicity against human Hs 578T cells after 48 hrs by sulforhodamine B assay; type: functional; summary of the method: as §1
# SF-539 = assay: Cytotoxicity against human SF539 cells after 48 hrs by sulforhodamine B assay; type: functional; details: for GI50: SF-539, 48 h; summary of the method: as §1
# CAKI-1 = assay: Cytotoxicity against human Caki1 cells after 48 hrs by sulforhodamine B assay; type: functional; summary of the method: as §1
# CCRF-CEM = assay: Cytotoxicity against human CCRF-CEM cells after 48 hrs by sulforhodamine B assay; type: functional; summary of the method: as §1
# NCI-H226 = assay: Cytotoxicity against human NCI-H226 cells after 48 hrs by sulforhodamine B assay; type: functional; summary of the method: as §1
# ACHN = assay: Cytotoxicity against human ACHN cells after 48 hrs by sulforhodamine B assay; type: functional; summary of the method: as §1
# KM12 = assay: Cytotoxicity against human KM12 cells after 48 hrs by sulforhodamine B assay; type: functional; details: KM12, 48 h; summary of the method: as §1
# TK-10 = assay: Cytotoxicity against human TK10 cells after 48 hrs by sulforhodamine B assay; type: functional; details: TK-10, 48 h; summary of the method: as §1
# UACC-62 = assay: Cytotoxicity against human UACC62 cells after 48 hrs by sulforhodamine B assay; type: functional; summary of the method: as §1
# SF-268 = assay: Cytotoxicity against human SF268 cells after 48 hrs by sulforhodamine B assay; type: functional; summary of the method: as §1
# HCC 2998 = assay: Cytotoxicity against human HCC2998 cells after 48 hrs by sulforhodamine B assay; type: functional; summary of the method: as §1
# HCT-116 [6] = assay: Antitumor activity against human HCT116 cells xenografted in nude mouse; type: functional, cell-based
# HCT-116 [7] = assay: Cytotoxicity against human HCT116 cells after 48 hrs by sulforhodamine B assay; type: functional; details: HCT-116, 48 h; summary of the method: as §1
# LOX IMVI = assay: Cytotoxicity against human LOXIMVI cells after 48 hrs by sulforhodamine B assay; type: functional; summary of the method: as §1
# A498 = assay: Cytotoxicity against human A498 cells after 48 hrs by sulforhodamine B assay; type: functional; summary of the method: as §1
# MCF7 [8] = assay: Antitumor activity against human MCF7 cells assessed as cell growth at 10 uM after 48 hrs by sulforhodamine B assay; type: functional; details: MCF7, 48 h, read-out: Activity
# Summary of the method: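 NCI primary screen, single concentration 10^-5 M against MCF7, NCI-H460 and SF-268. Cells in RPMI 1640 with 5% FBS and 2 mM L-glutamine, seeded at 5000–40,000 cells/well by cell type, preincubated 24 h at 37 °C. Compound added at time zero, then 48 h incubation (5% CO2, 100% humidity). Growth read by sulforhodamine B optical density, reported as growth percentage.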
# MCF7 [9] = assay: Cytotoxicity against human MCF7 cells after 48 hrs by sulforhodamine B assay; type: functional; details: for GI50: MCF7, 48 h; summary of the method: as §1
# SR = assay: Cytotoxicity against human SR cells after 48 hrs by sulforhodamine B assay; type: functional; summary of the method: as §1
# SNB-75 = assay: Cytotoxicity against human SNB75 cells after 48 hrs by sulforhodamine B assay; type: functional; summary of the method: as §1
# RPMI8266 = assay: as §2; type: functional; summary of the method: as §1
# BT-549 = assay: Cytotoxicity against human BT549 cells after 48 hrs by sulforhodamine B assay; type: functional; summary of the method: as §1
# HCT-15 = assay: Cytotoxicity against human HCT15 cells after 48 hrs by sulforhodamine B assay; type: functional; summary of the method: as §1
# Chain of Cyclin-dependent kinase 1/cyclin B1 (P06493 whole entry): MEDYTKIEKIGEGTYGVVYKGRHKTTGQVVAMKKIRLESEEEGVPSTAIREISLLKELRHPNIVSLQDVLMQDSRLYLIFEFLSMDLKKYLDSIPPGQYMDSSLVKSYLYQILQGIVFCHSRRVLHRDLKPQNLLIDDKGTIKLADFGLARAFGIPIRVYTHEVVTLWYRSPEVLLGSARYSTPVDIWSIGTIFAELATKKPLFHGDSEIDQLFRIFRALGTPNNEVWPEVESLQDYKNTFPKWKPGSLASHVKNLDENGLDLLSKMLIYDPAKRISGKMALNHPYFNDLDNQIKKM
# Chain of Cyclin-dependent kinase 1/cyclin B1 (P14635 whole entry, further chain): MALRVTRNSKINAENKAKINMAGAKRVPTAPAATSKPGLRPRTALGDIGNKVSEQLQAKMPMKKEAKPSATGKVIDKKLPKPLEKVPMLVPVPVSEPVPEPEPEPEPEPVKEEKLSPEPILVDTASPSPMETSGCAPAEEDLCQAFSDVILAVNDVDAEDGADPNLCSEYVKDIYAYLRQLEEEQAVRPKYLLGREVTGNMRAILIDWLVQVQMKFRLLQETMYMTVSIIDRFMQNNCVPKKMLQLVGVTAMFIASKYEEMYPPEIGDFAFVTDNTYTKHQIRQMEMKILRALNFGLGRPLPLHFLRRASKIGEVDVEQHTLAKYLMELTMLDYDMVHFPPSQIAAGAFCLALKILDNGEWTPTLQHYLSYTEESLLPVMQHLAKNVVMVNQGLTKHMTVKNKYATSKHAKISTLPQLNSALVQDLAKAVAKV
structure (smiles),measurement,setting,value
c1ccc(Cc2nnc3sc(SSc4nn5c(Cc6ccccc6)nnc5s4)nn23)cc1,IC50,[1],5.3 µM
same,IC50,[2],25 µM
same,IC50,[3],15 µM
S=c1[nH]c(=S)c2c(Cc3nn4c(Cc5ccccc5)nnc4s3)n[nH]c2[nH]1,IC50,[1],14 µM
same,IC50,[2],> 48 µM
same,IC50,[3],24 µM
Nc1nc(O)c(Cc2nn3c(Cc4ccccc4)nnc3s2)s1,IC50,[1],> 120 µM
same,IC50,[2],> 48 µM
same,IC50,[3],14 µM
Nc1ccc(-c2nn3c(COc4ccc(Cl)cc4)nnc3s2)cc1,GI50,HOP-62,20.4 µM
same,pGI50,NCI-H322M,inactive
same,GI50,[4],77.6 µM
same,IC50,[1],6.5 µM
same,pGI50,OVCAR-4,inactive
same,pGI50,OVCAR-3,inactive
same,GI50,HOP-92,97.7 µM
same,GI50,[5],87.1 µM
same,GI50,SF-539,34.7 µM
same,GI50,"CAKI-1; CAKI-1, 48 h",49 µM
same,GI50,CCRF-CEM,10 µM
same,IC50,[2],2.1 µM
same,GI50,"NCI-H226; NCI-H226, 48 h",7.24 µM
same,GI50,ACHN,53.7 µM
same,GI50,KM12,> 100 µM
same,GI50,TK-10,85.1 µM
same,pGI50,UACC-62,inactive
same,GI50,"SF-268; SF-268, 48 h",46.8 µM
same,pGI50,HCC 2998,inactive
same,Activity,HCT-116 [6],inactive
same,GI50,HCT-116 [7],34.7 µM
same,pGI50,LOX IMVI,inactive
same,IC50,[3],0.33 µM
same,pGI50,A498,inactive
same,growth at 10 µM,MCF7 [8],128%
same,GI50,MCF7 [9],40.7 µM
same,GI50,SR,91.2 µM
Cc1nnc2sc(S)nn12,IC50,[1],19 µM
same,IC50,[2],23 µM
same,IC50,[3],6.8 µM
Nc1ccc(-c2nn3c(Cc4ccccc4)nnc3s2)cc1,IC50,[1],> 120 µM
same,IC50,[2],14 µM
same,IC50,[3],> 28 µM
Nc1nc(O)c(Cc2nn3c(COc4ccc(Cl)cc4)nnc3s2)s1,pGI50,HOP-62,inactive
same,GI50,NCI-H322M,11.2 µM
same,pGI50,SNB-75,inactive
same,pGI50,RPMI8266,inactive
same,IC50,[1],0.91 µM
same,pGI50,BT-549,inactive
same,pGI50,OVCAR-3,inactive
same,GI50,HOP-92,97.7 µM
same,GI50,[5],31.6 µM
same,GI50,SF-539,39.8 µM
same,pGI50,CAKI-1,inactive
same,IC50,[2],3 µM
same,GI50,ACHN,35.5 µM
same,GI50,KM12,7.41 µM
same,GI50,TK-10,45.7 µM
same,GI50,"UACC-62; UACC-62, 48 h",31.6 µM
same,pGI50,SF-268,inactive
same,GI50,"HCT-15; HCT-15, 48 h",0.741 µM
same,pGI50,HCC 2998,inactive
same,Activity,HCT-116 [6],Active
same,GI50,LOX IMVI,3.63 µM
same,IC50,[3],0.18 µM
same,GI50,"A498; A498, 48 h",0.0537 µM
same,growth at 10 µM,MCF7 [8],0%
same,GI50,MCF7 [9],> 100 µM
same,GI50,SR,49 µM
CCSc1nn2c(COc3ccc(Cl)cc3)nnc2s1,IC50,[1],> 48 µM
same,IC50,[2],> 120 µM
same,IC50,[3],24 µM
Cc1nnc2sc(Cc3n[nH]c4[nH]c(=S)[nH]c(=S)c34)nn12,IC50,[1],> 48 µM
same,IC50,[2],10 µM
same,IC50,[3],24 µM
NNc1nn2c(Cc3ccccc3)nnc2s1,IC50,[1],> 120 µM
same,IC50,[2],> 48 µM
same,IC50,[3],> 28 µM
Cc1nnc2sc(-c3ccc(N)cc3)nn12,GI50,HOP-62,87.1 µM
same,pGI50,NCI-H322M,inactive
same,GI50,"SNB-75; SNB-75, 48 h",21.4 µM
same,pGI50,RPMI8266,inactive
same,IC50,[1],> 120 µM
same,pGI50,OVCAR-4,inactive
same,GI50,"BT-549; BT-549, 48 h",> 100 µM
same,pGI50,OVCAR-3,inactive
same,GI50,[5],89.1 µM
same,pGI50,SF-539,inactive
same,pGI50,CAKI-1,inactive
same,pGI50,CCRF-CEM,inactive
same,IC50,[2],> 120 µM
same,pGI50,NCI-H226,inactive
same,pGI50,ACHN,inactive
same,GI50,KM12,> 100 µM
same,pGI50,UACC-62,inactive
same,pGI50,SF-268,inactive
same,pGI50,HCT-15,inactive
same,pGI50,HCC 2998,inactive
same,pGI50,LOX IMVI,inactive
same,IC50,[3],0.57 µM
same,pGI50,A498,inactive
same,growth at 10 µM,MCF7 [8],119%
same,pGI50,MCF7 [9],inactive
same,pGI50,SR,inactive
Cc1nnc2sc(SCc3ccccc3)nn12,IC50,[1],> 48 µM
same,IC50,[2],> 120 µM
same,IC50,[3],16 µM
